Experimental data published in ChEMBL document CHEMBL4823286, “Synthesis and evaluation of novel 2,4-diaminopyrimidines bearing a sulfoxide moiety as anaplastic lymphoma kinase (ALK) inhibition agents” (Bioorg Med Chem Lett, 2021).

Assays:
NCI-H2228 = assay: Antiproliferative activity against human NCI-H2228 cells assessed as inhibition of cell proliferation measured by CCK8 assay; assay type: functional, cell-based
Procedure, shortened: (§1)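 Cell proliferation inhibition; IC50 given as mean ± SD of three independent experiments.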

BaF3 = assay: Antiproliferative activity against mouse BaF3 cells overexpressing ALK assessed as inhibition of cell proliferation measured by CCK8 assay; assay type: functional, cell-based; procedure, shortened: as §1

| IC50 (NCI-H2228) [nM] | IC50 (BaF3) [nM] | Compound |
| --- | --- | --- |
| 35.2 | 13.1 | CC[S+]([O-])c1ccccc1Nc1nc(Nc2ccc(N3CCN(C)CC3)cc2OC)ncc1Cl (stereo not drawn) |
| 337 | 79.4 | CC[S+]([O-])c1cc(F)ccc1Nc1nc(Nc2ccc(N3CCC(N(C)C)CC3)cc2OC)ncc1Cl (stereo not drawn) |
| 134 | 128 | CC[S+]([O-])c1cc(Cl)ccc1Nc1nc(Nc2ccc(N3CCN(C)CC3)cc2OC)ncc1Cl (stereo not drawn) |
| 84.3 | 34.7 | CC[S+]([O-])c1cc(F)ccc1Nc1nc(Nc2ccc(N(C)CCN(C)C)cc2OC)ncc1Cl (stereo not drawn) |
